In data set [1] the test system is L1210. Kind of data set: Cytotoxicity against mouse L1210 cells after 72 hrs by phosphatase assay. The data set is classed as functional, cell-based. To be noted: L1210, 72 h. The procedure, abridged:
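L1210 mouse lymphocytic leukemia cells seeded at 30,000 cells/mL in DMEM + 10% FBS, 100 μL/well, 24 h at 37 °C, 5% CO2; DMSO serial 10-fold dilutions added, six concentrations over 0–100 nM or 0–1000 nM, duplicate, 72 h.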

Data set [2] in a line: Induction of w794 DNA alkylation (unknown origin) after 2 hrs by densitometric analysis relative to duocarmycin SA. The procedure, abridged:
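Loss of full-length labeled DNA quantified by densitometry of remaining non-alkylated DNA. Relative alkylation efficiency corrected for the 10-fold differences in compound concentrations used.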

Data set [3] can be described thus: Solubility of the compound in water after 40 hrs. It counts as physicochemical. The note with it: for solubility: buffer, 40 h; for solubility at 40 h: water.
Data set [4] can be described thus: Displacement of ethidium bromide from hairpin 5'AAAAA duplex DNA sequence (unknown origin) at 10 equivalent compound dose after 5 mins by FID assay.
Data set [5] in a line: Displacement of ethidium bromide from hairpin 5'AAAAA duplex DNA sequence (unknown origin) at 2 equivalent compound dose after 5 mins by FID assay.

Converted amounts (≈) assume the structure as drawn. Where only a bound is given, the exact number is not on record here.

With `COCCOCCOCCOCCOc1cc2cc(C(=O)N3C[C@@H](CCl)c4c3cc(O)c3[nH]c(C(=O)OC)cc43)[nH]c2c(OCCOCCOCCOCCOC)c1OCCOCCOCCOCCOC`, the 50% inhibitory concentration (IC50) in data set [1] was 35000 pM. In addition, the fold change (FC) in data set [2] was found to be 0.001. In data set [3], this compound had a solubility of over 19000 µg/mL.

`COCCOCCOCCOc1c(OC)cc2cc(C(=O)N3C[C@@H](CCl)c4c3cc(O)c3[nH]c(C(=O)OC)cc43)[nH]c2c1OC` registered an IC50 in data set [1] of 70 pM.

Take `COCCOc1c(OC)cc2cc(C(=O)N3C[C@@H](CCl)c4c3cc(O)c3[nH]c(C(=O)OC)cc43)[nH]c2c1OC`: in data set [1], half-maximal inhibition (IC50) was put at 18 pM.

For `COCCOCCOc1c(OC)cc2cc(C(=O)N3C[C@@H](CCl)c4c3cc(O)c3[nH]c(C(=O)OC)cc43)[nH]c2c1OC`, inhibition in data set [1] was half-maximal at 35 pM (IC50).

In the case of `COCCOCCOCCOCCOCCOc1cc2cc(C(=O)N3C[C@@H](CCl)c4c3cc(O)c3[nH]c(C(=O)OC)cc43)[nH]c2c(OCCOCCOCCOCCOCCOC)c1OCCOCCOCCOCCOCCOC`, in data set [1], half-maximal inhibition (IC50) required 370000 pM. For the same compound, in data set [2], the fold change (FC) came out at 0.0002. This compound also showed a solubility in data set [3] of over 12000 µg/mL.

In turn, `COCCOCCOCCOc1cc2cc(C(=O)N3C[C@@H](CCl)c4c3cc(O)c3[nH]c(C(=O)OC)cc43)[nH]c2c(OCCOCCOCCOC)c1OCCOCCOCCOC` had an IC50 in data set [1] of 3500 pM. The fold change (FC) in data set [2] amounted to 0.009. This compound gave a solubility in data set [3] of 80000 µg/mL (≈ 87900 µM).

The compound `COCCOc1cc2cc(C(=O)N3C[C@@H](CCl)c4c3cc(O)c3[nH]c(C(=O)OC)cc43)[nH]c2c(OCCOC)c1OCCOC` displayed a concentration for half-maximal inhibition (IC50) in data set [1] of 37 pM. For the same compound, in data set [2], the fold change (FC) turned out to be 0.9. Further, the results for the inhibition in data set [4] and in data set [5] were 50% and 10%, respectively. Further, the solubility at 40 h in data set [3] stood at 740 µg/mL (≈ 1150 µM).

Turning to `COCCOCCOCCOCCOCCOc1c(OC)cc2cc(C(=O)N3C[C@@H](CCl)c4c3cc(O)c3[nH]c(C(=O)OC)cc43)[nH]c2c1OC`, half-maximal inhibition in data set [1] (IC50) required 250 pM.

As for `COCCOCCOc1cc2cc(C(=O)N3C[C@@H](CCl)c4c3cc(O)c3[nH]c(C(=O)OC)cc43)[nH]c2c(OCCOCCOC)c1OCCOCCOC`, it took 260 pM to reach half-maximal inhibition in data set [1] (IC50). For the same compound, the fold change (FC) in data set [2] is 0.08. Also, the inhibition amounted to 27% in data set [4] and 0% in data set [5]. This compound displayed a solubility at 40 h in data set [3] of 2000 µg/mL (≈ 2570 µM).

The compound `COCCOCCOCCOCCOc1c(OC)cc2cc(C(=O)N3C[C@@H](CCl)c4c3cc(O)c3[nH]c(C(=O)OC)cc43)[nH]c2c1OC` registered an IC50 in data set [1] of 110 pM.

In data set [1], `COC(=O)c1cc2c3c(cc(O)c2[nH]1)N(C(=O)c1cc2cc(OC)c(OC)c(OC)c2[nH]1)C[C@H]3CCl` registered a half-maximal inhibitory concentration (IC50) of 8 pM. The fold change (FC) in data set [2] came to 1. The inhibition in data set [4] came out at 97%; in data set [5], 53%. The same compound registered a solubility at 40 h in data set [3] of 460 µg/mL (≈ 895 µM).

Broadly, the IC50 is the concentration that gives 50% inhibition. High values mean weaker potency in that assay, low ones greater potency in that assay. Broadly, the solubility is the concentration that dissolves in the medium under given conditions. High values mean a readily soluble substance, low ones a poorly soluble substance. What is called inhibition is the change of the read-out against control, counted positive when it falls.

For the origin of these results see ChEMBL document CHEMBL2417504, “A fundamental relationship between hydrophobic properties and biological activity for the duocarmycin class of DNA-alkylating antitumor drugs: hydrophobic-binding-driven bonding” (J Med Chem, 2013).
